Values after ≈ are worked out from the molar mass of the structure shown.
Tests used:
[1] = test system: HT-29; experiment: Cytotoxicity against human HT-29 cells after 96 hrs by MTT assay; format: functional, cell-based; details: HT-29, 96 h
Procedure, shortened: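 Cells were seeded at 5000 or 10,000 per well and exposed to medium with various sample concentrations for 96 h, with 0.1% DMSO as vehicle control. MTT (5 mg/mL in PBS) was then added for 4 h at 37 °C, 5% CO2. Formazan was dissolved in DMSO and read at OD 570 nm. IC50 is the concentration giving 50% toxicity; duplicate tests, mean ± SD (n = 2).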

[2] = target: Acetylcholinesterase (Homo sapiens, UniProt P22303); experiment: Inhibition of acetylcholinesterase (unknown origin) using acetylcholine iodide as substrate preincubated for 15 mins prior to substrate addition by spectrophotometric analysis
Chain of Acetylcholinesterase (P22303 whole entry): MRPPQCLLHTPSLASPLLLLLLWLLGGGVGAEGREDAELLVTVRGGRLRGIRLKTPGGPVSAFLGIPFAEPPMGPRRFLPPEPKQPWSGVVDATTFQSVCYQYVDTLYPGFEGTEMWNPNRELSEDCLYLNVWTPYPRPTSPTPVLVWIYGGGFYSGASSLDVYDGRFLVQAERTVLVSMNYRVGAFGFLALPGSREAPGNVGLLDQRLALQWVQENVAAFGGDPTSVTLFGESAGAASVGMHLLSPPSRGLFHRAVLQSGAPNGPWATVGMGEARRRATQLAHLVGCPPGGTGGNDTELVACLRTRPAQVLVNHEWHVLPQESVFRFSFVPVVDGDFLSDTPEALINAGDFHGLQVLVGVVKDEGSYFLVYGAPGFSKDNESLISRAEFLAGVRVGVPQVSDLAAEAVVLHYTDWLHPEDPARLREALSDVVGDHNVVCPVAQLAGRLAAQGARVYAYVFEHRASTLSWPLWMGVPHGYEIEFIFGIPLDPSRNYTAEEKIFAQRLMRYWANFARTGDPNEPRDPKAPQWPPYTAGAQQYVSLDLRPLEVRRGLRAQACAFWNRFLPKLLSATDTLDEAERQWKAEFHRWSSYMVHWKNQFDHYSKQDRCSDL

[3] = test system: HCT-116; experiment: Cytotoxicity against human HCT116 cells after 96 hrs by MTT assay; format: functional, cell-based; details: HCT-116, 96 h
Procedure, shortened: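 Cells were seeded at 5000 or 10,000 per well and exposed to medium with various sample concentrations for 96 h, with 0.1% DMSO as vehicle control. MTT (5 mg/mL in PBS) was then added for 4 h at 37 °C, 5% CO2. Formazan was dissolved in DMSO and read at OD 570 nm.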

[4] = test system: Radical scavenging activity; experiment: Antioxidant activity assessed as DPPH free radical scavenging activity after 30 mins by spectrophotometric analysis; format: functional
Procedure, shortened: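 Daily methanolic DPPH solution was adjusted to A517 = 1.1. Methanolic sample at several concentrations was added to 1 mL, incubated 30 min at 37 °C, then A517 was read. Scavenging % = [(Acontrol − Asample)/Acontrol] × 100. Run in triplicate with BHT as positive control.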

[5] = Antioxidant activity assessed as H2O2 scavenging activity by NBT reduction assay; format: functional
Procedure, shortened: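 H2O2 at 43 mM was prepared in 0.1 M phosphate buffer, pH 7.4. 100 µL of test solution was added along with NADH (73 µM), NBT (50 µM) and PMS (15 µM), 500 µL each. Percent H2O2 scavenged = [(Acontrol − Asample)/Acontrol] × 100.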

[6] = Antioxidant activity assessed as ABTS radical scavenging activity after 10 mins by spectrophotometric analysis; format: functional
Procedure, shortened: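 ABTS radical cation was made from 7 mM ABTS in water plus potassium persulfate (2.45 mM final), left 12 h in the dark at room temperature, then diluted in methanol to A734 0.706 ± 0.009. 1 mL of this was mixed with 1 mL of methanolic sample at several concentrations. […] Run in triplicate with a BHT positive control.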

[7] = Antioxidant activity assessed as superoxide radical scavenging activity after 2 mins by NBT reduction assay; format: functional
Procedure, shortened: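 The 1 mL reaction held 20 mM phosphate buffer pH 7.4, NADH 73 µM, NBT 50 µM, PMS 15 µM and sample at several concentrations. After 2 min at ambient temperature, formazan was read at A562 against a blank. % scavenging was taken vs control. Done three times, with BHT as comparator.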

[8] = test system: K562; experiment: Cytotoxicity against human K562 cells after 96 hrs by MTT assay; format: functional, cell-based; details: K562, 96 h
[9] = test system: MT4; experiment: Cytotoxicity against human MT4 cells after 96 hrs by MTT assay; format: functional, cell-based; details: MT4, 96 h
[10] = test system: Radical scavenging activity; experiment: Antioxidant activity assessed as DPPH free radical scavenging activity by spectrophotometric analysis; format: functional
[11] = Cytotoxicity against human MES-SA/Dx5 cells after 96 hrs by MTT assay; format: functional, cell-based; details: MES-SA/Dx5, 96 h
[12] = Antioxidant activity assessed as ABTS radical scavenging activity after 6 mins by spectrophotometric analysis; format: functional
[13] = Antioxidant activity assessed as superoxide radical scavenging activity measured every 30 seconds for 5 mins by spectrophotometric analysis; format: functional
[14] = Antioxidant activity assessed as hydroxyl radical scavenging activity after 20 mins by spectrophotometric analysis; format: functional
[15] = test system: AGS; experiment: Cytotoxicity against human AGS cells after 96 hrs by MTT assay; format: functional, cell-based
[16] = test system: PANC-1; experiment: Cytotoxicity against human PANC1 cells after 96 hrs by MTT assay; format: functional, cell-based; details: PANC-1, 96 h

| SMILES | IC50 [1] [µM] | IC50 [2] [µM] | IC50 [3] [µM] | also measured |
| --- | --- | --- | --- | --- |
| CC(=O)O[C@H]1C(=O)[C@@]2(C)[C@H]([C@H](OC(=O)c3ccccc3)[C@]3(O)C[C@H](OC(=O)[C@H](O)[C@@H](NC(=O)c4ccccc4)c4ccccc4)C(C)=C1C3(C)C)[C@]1(OC(C)=O)CO[C@@H]1C[C@@H]2O [PACLITAXEL] | 0.00198 |  |  |  |
| C/C=C(\C)C(=O)OC(C)(C)[C@@H]1Cc2cc3ccc(=O)oc3cc2O1 | 0.93 | > 100 | 7.6 |  |
| Cc1cc(C(C)(C)C)c(O)c(C(C)(C)C)c1 [BUTYLATED HYDROXYTOLUENE] |  |  |  | IC50 ([4]; read-out: IC50): 9.02 µM; IC50 [5]: 6.38 µM; IC50 [6]: 6.85 µM; IC50 [7]: 7.26 µM |
| O=c1ccc2cc3ccoc3cc2o1 [PSORALEN] | 41.7 | 6.48 | 45.6 | IC50 [8]: 131 µM |
| O=c1ccc2ccc(O)cc2o1 [UMBELLIFERONE] | 4.35 |  | 8.05 | IC50 [9]: 2340 µM; IC50 [10]: 36.1 µg/mL (≈ 223 µM) |
| CC(C)=CC(=O)OC(C)(C)[C@@H]1Cc2cc3ccc(=O)oc3cc2O1 [(-)-PRANTSCHIMGIN] | 5.2 | > 100 | 15 | IC50 [11]: 3.1 µM |
| O=C(O)/C=C/c1ccc(O)c(O)c1 [CAFFEIC ACID] | 27.2 | > 100 | 29.7 | IC50 [12]: 0.57 µg/mL (≈ 3.16 µM); IC50 [13]: 0.38 µg/mL (≈ 2.11 µM); IC50 [14]: 0.37 µg/mL (≈ 2.05 µM); IC50 [4]: 0.39 µg/mL; IC50 [15]: 129 µM |
| COc1c2occc2cc2ccc(=O)oc12 [METHOXSALEN] | > 100 | 0.76 | > 100 | IC50 [16]: 83.3 µM |
